Key:
Type in all cases: functional
Tobacco mosaic virus = test: Antiviral activity against Tobacco mosaic virus (TMV) inoculated in fresh tobacco leaf at 100 mg/L by half-leaf method
Outline: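 Half-leaf method on tobacco leaves at the 5-6 growth stage. Leaves were inoculated with TMV by juice-leaf rubbing at 5.88 × 10-2 µg/mL and cut along the main vein. One half was immersed in test solution and the other in double distilled water for 20 min, then cultured at 25 °C for 72 h, in triplicate. Inhibition = 100(CK − A)/CK, from average lesion counts.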

Cladosporium cucumerinum = test: Antifungal activity against Cladosporium cucumerinum assessed as inhibition of mycelium growth at 50 mg/L at 26 degC measured after 72 hr
Outline: (§1)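 Mycelium growth assay on agar. 1 mL test solution (50 mg/L) was poured into a 9 cm plate with 9 mL agar medium. Controls used sterile water in its place. A 4 mm plug from the margin of an actively growing colony was placed in the centre and incubated at 26 °C. Hyphal diameter was measured over 72 h, in triplicate. Inhibition % = (control diameter − treated diameter)/control diameter.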

Mycosphaerella arachidis = test: Antifungal activity against Mycosphaerella arachidis assessed as inhibition of mycelium growth at 50 mg/L at 26 degC measured after 72 hr; outline: as §1
[1] = test system: Botryosphaeria berengeriana; test: Antifungal activity against Botryosphaeria berengeriana assessed as inhibition of mycelium growth at 50 mg/L at 26 degC measured after 72 hr; outline: as §1
Alternaria solani = test: Antifungal activity against Alternaria solani assessed as inhibition of mycelium growth at 50 mg/L at 26 degC measured after 72 hr; outline: as §1
Fusarium graminearum = test: Antifungal activity against Fusarium graminearum assessed as inhibition of mycelium growth at 50 mg/L at 26 degC measured after 72 hr
Outline: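 Mycelium growth test on agar plates: 1 mL test solution (50 mg/L) mixed with 9 mL agar medium; sterile water in place of test solution for controls. 4 mm inocula cut from margins of actively growing colonies, placed at plate centre, incubated at 26 °C; mycelium diameter measured over 72 h. Inhibition % from mean hyphal diameter against control. Triplicate.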

Cucumis sativus = test: Plant growth regulatory activity in Cucumis sativus (cucumber) seed assessed as number of root at 10 mg/L at 26 degC measured after 5 days
Outline: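 Cucumber seeds were incubated at 26 °C in the dark for 72 h, then 10 cotyledons were excised and treated. Incubation continued at 26 °C in the dark for 5 days. Roots were counted, with water-only controls, in triplicate.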

Digitaria sanguinalis [2] = test: Herbicidal activity against hairy crabgrass Digitaria sanguinalis (hairy crabgrass) assessed as herbicidal damage at 1.5 kg/ha measured after preemergence treatment; conditions: pre-emergence
Outline: (§2)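 Seeds were sown in 6 cm boxes of artificial mixed soil, covered with plastic film until emergence, and grown in a greenhouse. Sprays were applied right after sowing (preemergence) or after the first true leaf expanded (postemergence). Controls received the same amount of water/DMF/Tween 20. Above-ground fresh weight was taken 10 days after treatment, in triplicate, as % damage versus control.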

Medicago sativa [3] = test: Herbicidal activity against Medicago sativa (alfalfa) assessed as herbicidal damage at 1.5 kg/ha measured after preemergence treatment; conditions: pre-emergence; outline: as §2
Amaranthus retroflexus [4] = test: Herbicidal activity against Amaranthus retroflexus assessed as herbicidal damage at 1.5 kg/ha measured after preemergence treatment; conditions: pre-emergence; outline: as §2
Brassica napus [5] = test: Herbicidal activity against rape Brassica napus (oilseed rape) assessed as herbicidal damage at 1.5 kg/ha measured after preemergence treatment; conditions: pre-emergence; outline: as §2
Digitaria sanguinalis [6] = test: Herbicidal activity against hairy crabgrass Digitaria sanguinalis (hairy crabgrass) assessed as herbicidal damage at 1.5 kg/ha measured after postemergence treatment; conditions: post-emergence; outline: as §2
Medicago sativa [7] = test: Herbicidal activity against Medicago sativa (alfalfa) assessed as herbicidal damage at 1.5 kg/ha measured after postemergence treatment; conditions: post-emergence; outline: as §2
Amaranthus retroflexus [8] = test: Herbicidal activity against Amaranthus retroflexus assessed as herbicidal damage at 1.5 kg/ha measured after postemergence treatment; conditions: post-emergence; outline: as §2
Brassica napus [9] = test: Herbicidal activity against rape Brassica napus (oilseed rape) assessed as herbicidal damage at 1.5 kg/ha measured after postemergence treatment; conditions: post-emergence; outline: as §2

CCOCCOC(=O)/C(C#N)=C(\NCC1CCOC1)C(C)C (centres undefined)
Activity (Tobacco mosaic virus): 4.9% | inhibition at 50 µg/mL (Cladosporium cucumerinum): 5.3% | inhibition at 50 µg/mL (Mycosphaerella arachidis): 17.9% | inhibition at 50 µg/mL [1]: 9.1% | inhibition at 50 µg/mL (Alternaria solani): 0% | inhibition at 50 µg/mL (Fusarium graminearum): 0% | Activity (Cucumis sativus): 14.4% | inhibition at 1500 g/ha (Digitaria sanguinalis [2]): 0% | inhibition at 1500 g/ha (Medicago sativa [3]): 2.3% | inhibition at 1500 g/ha (Amaranthus retroflexus [4]): 12.6% | inhibition at 1500 g/ha (Brassica napus [5]): 0% | inhibition at 1500 g/ha (Digitaria sanguinalis [6]): 57.6% | inhibition at 1500 g/ha (Medicago sativa [7]): 41.3% | inhibition at 1500 g/ha (Amaranthus retroflexus [8]): 37.8% | inhibition at 1500 g/ha (Brassica napus [9]): 88.2%

CCOCCOC(=O)/C(C#N)=C(\NCc1ccoc1)C(C)C
inhibition at 50 µg/mL (Cladosporium cucumerinum): 13.2% | inhibition at 50 µg/mL (Mycosphaerella arachidis): 30.4% | inhibition at 50 µg/mL [1]: 22.7% | inhibition at 50 µg/mL (Alternaria solani): 25% | inhibition at 50 µg/mL (Fusarium graminearum): 0% | Activity (Cucumis sativus): 11.4% | inhibition at 1500 g/ha (Digitaria sanguinalis [2]): 33.6% | inhibition at 1500 g/ha (Medicago sativa [3]): 10.5% | inhibition at 1500 g/ha (Amaranthus retroflexus [4]): 22.1% | inhibition at 1500 g/ha (Brassica napus [5]): 0% | inhibition at 1500 g/ha (Digitaria sanguinalis [6]): 0% | inhibition at 1500 g/ha (Medicago sativa [7]): 13.2% | inhibition at 1500 g/ha (Amaranthus retroflexus [8]): 27.4% | inhibition at 1500 g/ha (Brassica napus [9]): 51.9%

CCOCCOC(=O)/C(C#N)=C(/NCC1CCCO1)SC (centres undefined)
inhibition at 50 µg/mL (Cladosporium cucumerinum): 34.2% | inhibition at 50 µg/mL (Mycosphaerella arachidis): 17.9% | inhibition at 50 µg/mL [1]: 4.5% | inhibition at 50 µg/mL (Alternaria solani): 0% | inhibition at 50 µg/mL (Fusarium graminearum): 40% | Activity (Cucumis sativus): -0.6% | inhibition at 1500 g/ha (Digitaria sanguinalis [2]): 35.7% | inhibition at 1500 g/ha (Medicago sativa [3]): 21.8% | inhibition at 1500 g/ha (Amaranthus retroflexus [4]): 9.5% | inhibition at 1500 g/ha (Brassica napus [5]): 0% | inhibition at 1500 g/ha (Digitaria sanguinalis [6]): 0% | inhibition at 1500 g/ha (Medicago sativa [7]): 23.4% | inhibition at 1500 g/ha (Amaranthus retroflexus [8]): 37.8% | inhibition at 1500 g/ha (Brassica napus [9]): 47.5%

CCOCCOC(=O)/C(C#N)=C(/NCc1ccco1)SC
inhibition at 50 µg/mL (Cladosporium cucumerinum): 15.8% | inhibition at 50 µg/mL (Mycosphaerella arachidis): 16.1% | inhibition at 50 µg/mL [1]: 22.7% | inhibition at 50 µg/mL (Alternaria solani): 25% | inhibition at 50 µg/mL (Fusarium graminearum): 36.7% | Activity (Cucumis sativus): 14.4% | inhibition at 1500 g/ha (Digitaria sanguinalis [2]): 37.8% | inhibition at 1500 g/ha (Medicago sativa [3]): 0% | inhibition at 1500 g/ha (Amaranthus retroflexus [4]): 10.5% | inhibition at 1500 g/ha (Brassica napus [5]): 20.7% | inhibition at 1500 g/ha (Digitaria sanguinalis [6]): 13.1% | inhibition at 1500 g/ha (Medicago sativa [7]): 18.6% | inhibition at 1500 g/ha (Amaranthus retroflexus [8]): 30.2% | inhibition at 1500 g/ha (Brassica napus [9]): 22.9%

CCOCCOC(=O)/C(C#N)=C(/C)NCc1ccco1
inhibition at 50 µg/mL (Cladosporium cucumerinum): 21.1% | inhibition at 50 µg/mL (Mycosphaerella arachidis): 44.6% | inhibition at 50 µg/mL [1]: 22.7% | inhibition at 50 µg/mL (Alternaria solani): 0% | inhibition at 50 µg/mL (Fusarium graminearum): 46.7% | Activity (Cucumis sativus): -0.6% | inhibition at 1500 g/ha (Digitaria sanguinalis [2]): 42.1% | inhibition at 1500 g/ha (Medicago sativa [3]): 12% | inhibition at 1500 g/ha (Amaranthus retroflexus [4]): 3.2% | inhibition at 1500 g/ha (Brassica napus [5]): 8.5% | inhibition at 1500 g/ha (Digitaria sanguinalis [6]): 17.2% | inhibition at 1500 g/ha (Medicago sativa [7]): 5.4% | inhibition at 1500 g/ha (Amaranthus retroflexus [8]): 32.3% | inhibition at 1500 g/ha (Brassica napus [9]): 20.1%

CCC/C(NCc1ccco1)=C(\C#N)C(=O)OCCOCC
inhibition at 50 µg/mL (Cladosporium cucumerinum): 13.2% | inhibition at 50 µg/mL (Mycosphaerella arachidis): 3.6% | inhibition at 50 µg/mL [1]: 9.1% | inhibition at 50 µg/mL (Alternaria solani): 10.7% | inhibition at 50 µg/mL (Fusarium graminearum): 30% | Activity (Cucumis sativus): 14.4% | inhibition at 1500 g/ha (Digitaria sanguinalis [2]): 22.8% | inhibition at 1500 g/ha (Medicago sativa [3]): 0% | inhibition at 1500 g/ha (Amaranthus retroflexus [4]): 0% | inhibition at 1500 g/ha (Brassica napus [5]): 30.7% | inhibition at 1500 g/ha (Digitaria sanguinalis [6]): 1% | inhibition at 1500 g/ha (Medicago sativa [7]): 12.6% | inhibition at 1500 g/ha (Amaranthus retroflexus [8]): 31.6% | inhibition at 1500 g/ha (Brassica napus [9]): 22.9%

CCOCCOC(=O)/C(C#N)=C(/NCC1CCOC1)SC (centres undefined)
inhibition at 50 µg/mL (Cladosporium cucumerinum): 21.1% | inhibition at 50 µg/mL (Mycosphaerella arachidis): 25% | inhibition at 50 µg/mL [1]: 27.3% | inhibition at 50 µg/mL (Alternaria solani): 21.4% | inhibition at 50 µg/mL (Fusarium graminearum): 0% | Activity (Cucumis sativus): -9.6% | inhibition at 1500 g/ha (Digitaria sanguinalis [2]): 5.7% | inhibition at 1500 g/ha (Medicago sativa [3]): 0% | inhibition at 1500 g/ha (Amaranthus retroflexus [4]): 22.1% | inhibition at 1500 g/ha (Brassica napus [5]): 0% | inhibition at 1500 g/ha (Digitaria sanguinalis [6]): 0% | inhibition at 1500 g/ha (Medicago sativa [7]): 4.2% | inhibition at 1500 g/ha (Amaranthus retroflexus [8]): 43.3% | inhibition at 1500 g/ha (Brassica napus [9]): 50.5%

Source: ChEMBL document CHEMBL3046176, “Synthesis, crystal structure, and biological activities of 2-cyanoacrylates containing furan or tetrahydrofuran moieties” (2007)
